Data set [1] has as its target T1, Cathepsin D (Homo sapiens, UniProt P07339). Nature of the data set: Inhibition of human cathepsin D by FRET based peptide cleavage assay.
Data set [2] concerns the target T2, Beta-secretase 2 (Homo sapiens) (UniProt Q9Y5Z0).
T2 sequence (whole entry): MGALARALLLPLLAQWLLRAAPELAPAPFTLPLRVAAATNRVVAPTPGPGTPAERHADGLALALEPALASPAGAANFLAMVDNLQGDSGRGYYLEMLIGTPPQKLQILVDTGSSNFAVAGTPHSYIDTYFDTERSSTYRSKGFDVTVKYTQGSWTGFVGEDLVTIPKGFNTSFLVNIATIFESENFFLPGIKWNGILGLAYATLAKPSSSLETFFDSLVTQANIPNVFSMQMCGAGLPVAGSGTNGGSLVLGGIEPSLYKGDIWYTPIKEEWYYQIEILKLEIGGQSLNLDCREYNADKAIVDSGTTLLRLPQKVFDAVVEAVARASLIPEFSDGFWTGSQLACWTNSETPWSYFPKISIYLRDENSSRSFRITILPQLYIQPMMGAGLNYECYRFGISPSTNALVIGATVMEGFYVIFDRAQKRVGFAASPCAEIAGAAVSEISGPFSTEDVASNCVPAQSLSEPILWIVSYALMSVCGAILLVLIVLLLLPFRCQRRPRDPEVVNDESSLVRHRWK
Conditions: 25 uM.

Data set [3] is described as follows: Dissociation constant, pKa of the compound. The format is physicochemical.
In data set [4] the target is T1, Cathepsin D. Nature of the data set: Inhibition of human cathepsin D at 100 uM by FRET based peptide cleavage assay.
The next data set concerns the target T3, Renin (Homo sapiens, UniProt P00797).
T3 sequence (P00797 whole entry): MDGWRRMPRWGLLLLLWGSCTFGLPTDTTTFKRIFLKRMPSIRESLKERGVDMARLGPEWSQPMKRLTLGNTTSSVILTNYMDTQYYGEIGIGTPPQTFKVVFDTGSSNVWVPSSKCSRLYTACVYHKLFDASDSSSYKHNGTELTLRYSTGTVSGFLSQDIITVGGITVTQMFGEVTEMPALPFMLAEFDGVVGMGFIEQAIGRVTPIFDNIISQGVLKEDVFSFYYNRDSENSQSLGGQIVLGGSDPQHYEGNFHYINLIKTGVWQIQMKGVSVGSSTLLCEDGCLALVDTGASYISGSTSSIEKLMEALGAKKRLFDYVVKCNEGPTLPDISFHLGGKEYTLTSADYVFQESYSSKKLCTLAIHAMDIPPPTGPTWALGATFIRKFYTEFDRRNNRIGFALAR
The data set is described as follows: Inhibition of human recombinant renin by FRET based peptide cleavage assay.

Data set [5] in a line: Inhibition of pepsin by FRET based peptide cleavage assay.
Data set [6] deals with T4, Beta-secretase 1 (Homo sapiens, UniProt P56817). The data set is described as follows: Inhibition of human BACE1 by FRET based peptide cleavage assay.
For a further data set, the species on record is Homo sapiens. Nature of the data set: Selectivity for human BACE1 over human BACE2.
For another data set, the target named is T5, Beta-secretase 2 (Homo sapiens, UniProt Q9Y5Z0).
T5 sequence (Q9Y5Z0 whole entry): T2 sequence (whole entry)
The data set is described as follows: Inhibition of human BACE2 by FRET based peptide cleavage assay.

The target of data set [7] is T4, Beta-secretase 1. Nature of the data set: Inhibition of BACE1 expressed in CHOK1 cells coexpressing human recombinant wild type APP assessed as blockade of amyloid beta production by ELISA. The format is cell-based, CHO-K1.
The next data set has as its system Mus musculus. The data set is described as follows: Reduction in amyloid beta 40 level in Tg2576 mouse plasma at 100 mg/kg, po after 8 hrs. In kind it is functional. On the set-up: scale not given: the % may be the effect or the level left. The essentials: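 Tg2576 mice received a single acute oral dose. Plasma Aβ40 was measured 8 h after dosing.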

Experimental findings from ChEMBL document CHEMBL1156789, “Design and synthesis of 5,5'-disubstituted aminohydantoins as potent and selective human beta-secretase (BACE1) inhibitors” (J Med Chem, 2010) are described below.

T4 sequence (P56817 whole entry): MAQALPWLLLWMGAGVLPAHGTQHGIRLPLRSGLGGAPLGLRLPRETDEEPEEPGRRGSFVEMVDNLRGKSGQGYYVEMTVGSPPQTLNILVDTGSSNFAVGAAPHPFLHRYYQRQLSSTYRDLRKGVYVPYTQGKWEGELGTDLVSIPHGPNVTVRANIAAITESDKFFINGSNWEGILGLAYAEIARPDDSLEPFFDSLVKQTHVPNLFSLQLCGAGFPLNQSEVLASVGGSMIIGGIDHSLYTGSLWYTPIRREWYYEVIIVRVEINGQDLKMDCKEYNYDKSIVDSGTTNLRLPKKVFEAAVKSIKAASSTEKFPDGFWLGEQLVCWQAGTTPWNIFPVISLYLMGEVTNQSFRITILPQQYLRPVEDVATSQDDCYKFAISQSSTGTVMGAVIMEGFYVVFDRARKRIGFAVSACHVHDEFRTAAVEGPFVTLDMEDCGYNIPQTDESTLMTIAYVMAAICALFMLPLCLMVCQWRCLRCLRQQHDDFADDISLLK
T1 sequence (P07339 65-162 limits assumed): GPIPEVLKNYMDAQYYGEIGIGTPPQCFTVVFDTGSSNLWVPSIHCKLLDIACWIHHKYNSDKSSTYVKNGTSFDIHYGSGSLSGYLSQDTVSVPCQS
T1 sequence (P07339 169-412 limits assumed): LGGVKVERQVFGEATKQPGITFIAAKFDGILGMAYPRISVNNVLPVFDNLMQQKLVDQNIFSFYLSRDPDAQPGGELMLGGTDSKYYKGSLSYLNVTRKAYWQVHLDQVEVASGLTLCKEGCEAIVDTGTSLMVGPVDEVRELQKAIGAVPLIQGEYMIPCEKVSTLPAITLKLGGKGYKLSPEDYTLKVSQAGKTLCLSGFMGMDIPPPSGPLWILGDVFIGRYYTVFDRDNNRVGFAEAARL

As to `COc1ccc([C@@]2(C34CC5CC(CC(C5)C3)C4)N=C(N)N(C)C2=O)cc1`, the IC50 on Cathepsin D [1] is 20.8 µM. The same compound displayed an inhibition in [2] of 50%.

For the compound `NC1=NC(c2ccccc2)(c2ccccc2)C2=NCCCN12`, in data set [3], the pKa was 7.6.

For `CN1C(=O)C(c2ccccc2)(c2ccccc2)N=C1N`, the inhibition against Cathepsin D [4] turned out to be 36%. The figures for the half-maximal inhibitory concentration (IC50) (on Renin; in data set [5]) were 9.6 µM and 11.1 µM, respectively. This compound also returned a pKa in data set [3] of 5.7.

For `COc1ccc(C2(C34CC5CC(CC(C5)C3)C4)N=C(N)N(C)C2=O)cc1OC` (stereo not given), the IC50 on Cathepsin D [1] stood at 36.6 µM; against Beta-secretase 1 [6] it was 0.27 µM; at Beta-secretase 2 it was 9.59 µM. Further, the Ratio IC50 in the data set listed under Homo sapiens was determined as 20. Besides, at Beta-secretase 1 [7], the EC50 is 0.19 µM.

As for `CCc1cc(C2(C34CC5CC(CC(C5)C3)C4)N=C(N)N(C)C2=O)ccc1OC` (stereo not given), the IC50 against Cathepsin D [1] was found to be 14.1 µM; at Beta-secretase 1 [6] it was 0.28 µM; at Beta-secretase 2, 4.33 µM. In the data set filed under Homo sapiens, the Ratio IC50 is 20. Besides, on Beta-secretase 1 [7], the EC50 turned out to be 0.76 µM.

In the case of `COc1ccc([C@@]2(c3ccc(F)c(-c4cccnc4F)c3)N=C(N)N(C)C2=O)cc1C`, the 50% inhibitory concentration (IC50) against Cathepsin D [1] worked out at 0.82 µM; at Beta-secretase 2, 0.81 µM. Further, the Activity in the data set with Mus musculus is 69%.
